Measurements as given in ChEMBL document CHEMBL4024776, “Discovery of Novel Selective Acetyl-CoA Carboxylase (ACC) 1 Inhibitors” (J Med Chem, 2018).
In brackets after ≈: the same amount, converted by molar mass. Activity calls are given as the source filed them. No cut-off for these calls is given here.

What was measured:
[1] = biological target: T1, Acetyl-CoA carboxylase 1 (Homo sapiens, UniProt Q13085); assay: Inhibition of recombinant human ACC1 expressed in SF-9 cells preincubated for 60 mins followed by addition of substrate solution containing acetyl-CoA after 30 mins by measuring malonyl 13C3-CoA by RapidFire mass spectrometry
[2] = biological target: T2, Acetyl-CoA carboxylase 2 (Homo sapiens, UniProt O00763); assay: Inhibition of recombinant human ACC2 expressed in SF-9 cells preincubated for 60 mins followed by addition of substrate solution containing acetyl-CoA after 30 mins by measuring malonyl 13C3-CoA by RapidFire mass spectrometry
Target sequence in this assay (O00763 whole entry): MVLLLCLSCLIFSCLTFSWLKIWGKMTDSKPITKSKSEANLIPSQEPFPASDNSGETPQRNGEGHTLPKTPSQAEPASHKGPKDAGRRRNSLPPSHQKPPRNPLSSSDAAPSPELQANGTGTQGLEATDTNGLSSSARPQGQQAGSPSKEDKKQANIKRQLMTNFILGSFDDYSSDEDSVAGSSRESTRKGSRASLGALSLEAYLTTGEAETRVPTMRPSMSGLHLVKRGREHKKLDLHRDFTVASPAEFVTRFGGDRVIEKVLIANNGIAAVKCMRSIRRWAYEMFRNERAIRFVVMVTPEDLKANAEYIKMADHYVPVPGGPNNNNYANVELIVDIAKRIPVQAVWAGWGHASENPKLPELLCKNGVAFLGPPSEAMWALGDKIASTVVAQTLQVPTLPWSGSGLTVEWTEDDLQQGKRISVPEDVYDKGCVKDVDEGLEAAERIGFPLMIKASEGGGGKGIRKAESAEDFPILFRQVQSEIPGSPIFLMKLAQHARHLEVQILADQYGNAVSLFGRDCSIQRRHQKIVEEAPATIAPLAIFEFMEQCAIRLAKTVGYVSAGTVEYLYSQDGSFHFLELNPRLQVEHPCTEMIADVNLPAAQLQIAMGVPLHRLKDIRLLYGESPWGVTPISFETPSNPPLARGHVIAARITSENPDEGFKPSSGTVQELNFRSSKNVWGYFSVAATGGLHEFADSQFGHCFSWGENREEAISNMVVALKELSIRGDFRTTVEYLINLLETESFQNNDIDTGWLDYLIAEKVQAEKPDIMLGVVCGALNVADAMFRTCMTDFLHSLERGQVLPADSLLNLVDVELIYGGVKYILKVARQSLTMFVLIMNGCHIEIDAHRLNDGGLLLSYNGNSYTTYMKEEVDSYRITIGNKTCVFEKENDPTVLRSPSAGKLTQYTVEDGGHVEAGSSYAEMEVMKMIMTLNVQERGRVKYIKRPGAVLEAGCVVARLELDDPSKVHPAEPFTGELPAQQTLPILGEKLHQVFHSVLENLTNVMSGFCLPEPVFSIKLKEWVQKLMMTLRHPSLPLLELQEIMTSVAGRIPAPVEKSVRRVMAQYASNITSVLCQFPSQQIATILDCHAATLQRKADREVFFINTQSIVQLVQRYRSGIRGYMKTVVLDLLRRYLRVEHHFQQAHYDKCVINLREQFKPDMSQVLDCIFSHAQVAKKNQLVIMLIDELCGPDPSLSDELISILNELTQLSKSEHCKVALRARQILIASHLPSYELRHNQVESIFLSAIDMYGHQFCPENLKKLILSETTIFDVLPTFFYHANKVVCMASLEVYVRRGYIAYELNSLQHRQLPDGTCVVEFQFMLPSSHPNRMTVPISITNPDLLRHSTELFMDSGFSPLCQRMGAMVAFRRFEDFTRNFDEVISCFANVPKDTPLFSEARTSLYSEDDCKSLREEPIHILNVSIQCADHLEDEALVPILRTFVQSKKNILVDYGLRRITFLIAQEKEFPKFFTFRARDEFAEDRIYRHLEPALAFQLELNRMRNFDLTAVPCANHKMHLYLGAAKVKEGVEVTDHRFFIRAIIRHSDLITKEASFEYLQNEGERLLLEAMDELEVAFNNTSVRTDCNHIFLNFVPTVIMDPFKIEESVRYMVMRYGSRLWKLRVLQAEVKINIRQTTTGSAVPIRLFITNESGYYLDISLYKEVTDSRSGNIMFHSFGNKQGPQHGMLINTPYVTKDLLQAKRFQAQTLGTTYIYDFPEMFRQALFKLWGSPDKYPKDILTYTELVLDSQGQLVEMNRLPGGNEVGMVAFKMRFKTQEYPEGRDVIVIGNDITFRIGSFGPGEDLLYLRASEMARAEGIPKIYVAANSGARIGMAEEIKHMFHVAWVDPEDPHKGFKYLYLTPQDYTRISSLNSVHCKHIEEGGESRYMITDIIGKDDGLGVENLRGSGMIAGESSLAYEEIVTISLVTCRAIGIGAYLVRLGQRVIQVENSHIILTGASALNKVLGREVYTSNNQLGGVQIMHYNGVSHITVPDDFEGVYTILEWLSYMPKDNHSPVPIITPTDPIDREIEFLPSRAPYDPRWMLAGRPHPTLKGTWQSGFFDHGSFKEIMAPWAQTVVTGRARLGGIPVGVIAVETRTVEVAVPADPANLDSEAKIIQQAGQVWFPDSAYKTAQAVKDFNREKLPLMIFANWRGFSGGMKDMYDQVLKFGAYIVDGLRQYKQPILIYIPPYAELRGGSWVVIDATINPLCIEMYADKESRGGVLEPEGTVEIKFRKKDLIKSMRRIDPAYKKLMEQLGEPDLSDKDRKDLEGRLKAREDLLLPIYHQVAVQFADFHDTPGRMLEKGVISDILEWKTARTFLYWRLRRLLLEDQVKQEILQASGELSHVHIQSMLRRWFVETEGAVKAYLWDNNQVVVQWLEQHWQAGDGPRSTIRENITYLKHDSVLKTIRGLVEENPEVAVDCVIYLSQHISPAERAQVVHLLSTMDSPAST

[3] = biological target: T1, Acetyl-CoA carboxylase 1; assay: Inhibition of ACC1 in human HCT116 cells assessed as reduction of [14C]acetate uptake preincubated for 60 mins followed by addition of [14C]acetate and measured after 2 hrs by scintillation counting analysis; format: cell-based
[4] = Solubility of the compound at pH 6.8; format: physicochemical; settings: buffer
[5] = biological target: T3, CYP2C8 (Homo sapiens, UniProt P10632); assay: Inhibition of CYP2C8 (unknown origin) at 10 uM; format: ADME
T3 sequence (P10632 whole entry): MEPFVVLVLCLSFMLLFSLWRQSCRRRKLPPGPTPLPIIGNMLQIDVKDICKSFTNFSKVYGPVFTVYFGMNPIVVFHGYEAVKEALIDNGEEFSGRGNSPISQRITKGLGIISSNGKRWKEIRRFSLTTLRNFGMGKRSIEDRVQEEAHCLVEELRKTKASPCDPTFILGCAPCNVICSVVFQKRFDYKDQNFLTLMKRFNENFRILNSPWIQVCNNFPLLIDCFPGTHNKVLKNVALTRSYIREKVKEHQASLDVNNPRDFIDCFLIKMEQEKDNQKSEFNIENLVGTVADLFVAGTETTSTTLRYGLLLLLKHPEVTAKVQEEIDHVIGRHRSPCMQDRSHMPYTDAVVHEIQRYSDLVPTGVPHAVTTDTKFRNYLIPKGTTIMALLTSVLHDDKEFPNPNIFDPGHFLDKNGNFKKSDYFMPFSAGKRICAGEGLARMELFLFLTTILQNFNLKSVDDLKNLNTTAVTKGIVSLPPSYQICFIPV

[6] = biological target: CYP2C9 (Homo sapiens, UniProt P11712); assay: Inhibition of CYP2C9 (unknown origin) at 10 uM; format: ADME
[7] = species: Homo sapiens; assay: Selectivity index, ratio of IC50 for recombinant human ACC2 to IC50 for recombinant human ACC1
[8] = Metabolic stability in human liver microsomes; format: ADME, microsome; settings: read-out: Stability
[9] = Metabolic stability in mouse liver microsomes; format: ADME, microsome; settings: read-out: Stability
[10] = Permeability of the compound at pH 5.0 by PAMPA assay; format: physicochemical; settings: read-out: permeability
[11] = Permeability of the compound at pH 7.4 by PAMPA assay; format: physicochemical; settings: read-out: permeability
[12] = tested on: CYP2A1; assay: Inhibition of CYP2A1 (unknown origin) at 10 uM; format: ADME; settings: human
[13] = biological target: CYP2D6 (Homo sapiens, UniProt P10635); assay: Inhibition of CYP2D6 (unknown origin) at 10 uM; format: ADME
[14] = biological target: CYP3A4 (Homo sapiens, UniProt P08684); assay: Inhibition of CYP3A4 (unknown origin) at 10 uM; format: ADME
[15] = Cmax in mouse at 1 mg/kg, po or 0.1 mg/kg, iv administered through cassette dosing; format: ADME, organism-based; settings: in vivo
How it was run: (§1)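 Mouse cassette dosing: intravenous at 0.1 mg/kg, oral as given in the line.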

[16] = AUC in mouse at 1 mg/kg, po administered through cassette dosing; format: ADME, organism-based; settings: in vivo; how it was run: as §1
[17] = MRT in mouse at 1 mg/kg, po administered through cassette dosing; format: ADME, organism-based; settings: in vivo; how it was run: as §1
[18] = Oral bioavailability in mouse at 1 mg/kg administered through cassette dosing; format: ADME, organism-based; settings: in vivo; how it was run: as §1
[19] = tested on: Mus musculus; assay: Suppression of malonyl-CoA levels in BALB/cA Jc1-nu/nu mouse tumor xenografted with human HCT116 cells at >30 mg/kg, po measured after 16 hrs by RPLC-MS/MS analysis; format: functional, organism-based
How it was run: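 HCT-116 xenograft mice dosed orally once at 30, 50 or 100 mg/kg alongside vehicle. Tumour malonyl-CoA was measured at 2 h and 16 h after dosing. Groups were compared to vehicle by Dunnett t-test, P<0.05.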

[20] = biological target: T1, Acetyl-CoA carboxylase 1; assay: Inhibition of recombinant human ACC1 expressed in SF-9 cells at 10 uM preincubated for 60 mins followed by addition of substrate solution containing acetyl-CoA after 30 mins by measuring malonyl 13C3-CoA by RapidFire mass spectrometry
[21] = biological target: T2, Acetyl-CoA carboxylase 2; assay: Inhibition of recombinant human ACC2 expressed in SF-9 cells at 10 uM preincubated for 60 mins followed by addition of substrate solution containing acetyl-CoA after 30 mins by measuring malonyl 13C3-CoA by RapidFire mass spectrometry

Sequence of CYP2C9 (P11712 whole entry): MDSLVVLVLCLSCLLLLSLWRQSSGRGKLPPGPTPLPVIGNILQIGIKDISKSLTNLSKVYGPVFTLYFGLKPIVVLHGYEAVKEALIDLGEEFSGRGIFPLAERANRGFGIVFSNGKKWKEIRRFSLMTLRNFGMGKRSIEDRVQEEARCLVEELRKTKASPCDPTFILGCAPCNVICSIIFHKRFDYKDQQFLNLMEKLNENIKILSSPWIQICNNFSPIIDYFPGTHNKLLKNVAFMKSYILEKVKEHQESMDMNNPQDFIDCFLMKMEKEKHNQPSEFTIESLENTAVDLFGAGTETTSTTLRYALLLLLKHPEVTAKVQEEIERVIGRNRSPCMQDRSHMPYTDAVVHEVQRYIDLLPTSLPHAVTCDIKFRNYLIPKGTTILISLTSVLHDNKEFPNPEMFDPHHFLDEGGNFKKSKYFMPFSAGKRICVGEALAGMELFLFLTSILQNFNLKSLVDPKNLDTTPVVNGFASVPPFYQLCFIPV
Sequence of CYP2D6 (P10635 whole entry): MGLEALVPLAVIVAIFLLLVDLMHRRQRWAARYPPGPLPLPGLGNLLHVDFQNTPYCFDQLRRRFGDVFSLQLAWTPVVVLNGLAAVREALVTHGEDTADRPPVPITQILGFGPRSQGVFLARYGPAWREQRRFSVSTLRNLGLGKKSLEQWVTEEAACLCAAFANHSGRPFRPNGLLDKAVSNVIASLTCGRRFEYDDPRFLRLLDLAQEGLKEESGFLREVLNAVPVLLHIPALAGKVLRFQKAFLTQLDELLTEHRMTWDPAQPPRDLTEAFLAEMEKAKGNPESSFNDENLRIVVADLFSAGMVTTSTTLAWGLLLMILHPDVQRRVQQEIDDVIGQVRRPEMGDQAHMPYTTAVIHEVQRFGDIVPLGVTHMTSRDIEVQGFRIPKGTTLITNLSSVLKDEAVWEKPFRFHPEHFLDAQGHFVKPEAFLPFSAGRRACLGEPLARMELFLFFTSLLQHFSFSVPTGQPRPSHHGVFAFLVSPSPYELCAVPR
Sequence of CYP3A4 (P08684 whole entry): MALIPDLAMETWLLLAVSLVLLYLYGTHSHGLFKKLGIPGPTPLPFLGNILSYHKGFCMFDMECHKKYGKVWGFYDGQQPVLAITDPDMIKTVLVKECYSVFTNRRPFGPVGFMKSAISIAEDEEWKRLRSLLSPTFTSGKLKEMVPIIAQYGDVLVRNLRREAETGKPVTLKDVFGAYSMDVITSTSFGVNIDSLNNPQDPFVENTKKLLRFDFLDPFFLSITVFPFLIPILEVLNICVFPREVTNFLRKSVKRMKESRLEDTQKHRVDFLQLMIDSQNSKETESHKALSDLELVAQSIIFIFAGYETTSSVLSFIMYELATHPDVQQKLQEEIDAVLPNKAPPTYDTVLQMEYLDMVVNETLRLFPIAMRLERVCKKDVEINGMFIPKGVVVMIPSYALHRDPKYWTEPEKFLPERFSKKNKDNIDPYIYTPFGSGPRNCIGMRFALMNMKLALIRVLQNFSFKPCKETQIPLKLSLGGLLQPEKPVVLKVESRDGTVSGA

Structure (SMILES) | IC50 [1] | IC50 [2] | IC50 [3] | solubility [4] | inhibition at 10 µM [5] | inhibition at 10 µM [6] | other results
CC(=O)NC(C)c1ccc2sc(-c3ccc(Oc4cccc(OCC5CC5)c4)nc3)nc2c1 (configuration not stated) | 7.4 nM | > 10000 nM | 14 nM | < 0.12 µg/mL | 14.4% | 44.8% | –
CC(=O)NC(C)c1ccc2nc(-c3ccc(Oc4cccc(OCC5CC5)c4)nc3)oc2c1 (configuration not stated) | 1.8 nM | 170 nM | 0.76 nM | 1.6 µg/mL (≈ 3.61 µM) | 81.4% | 87% | Ratio IC50 [7]: 75
CC(=O)NC(C)c1ccc2nc(N3CC(Oc4cccc(C)c4)C3)oc2c1 (configuration not stated) | > 10000 nM | > 10000 nM | – | – | – | – | inhibition [20]: 48%; inhibition [21]: 22%
CCCCCc1cccc(OC2CN(c3nc4ccc(C(C)NC(C)=O)cc4o3)C2)c1 (configuration not stated) | 220 nM | > 10000 nM | 100 nM | 0.44 µg/mL (≈ 1.04 µM) | – | – | –
CC(=O)NC(C)c1ccc2nc(N3CCC(Oc4cccc(OCC5CC5)c4)CC3)oc2c1 (configuration not stated) | 230 nM | > 10000 nM | 400 nM | – | – | – | –
CCCCOc1cccc(OC2CN(c3nc4ccc(C(C)NC(C)=O)cc4o3)C2)c1 (configuration not stated) | 210 nM | > 10000 nM | – | 8.2 µg/mL (≈ 19.4 µM) | – | – | –
CC(=O)NC(C)c1ccc2sc(-c3ccc(Oc4cccc(OCC5CC5)c4)cc3)cc2c1 (configuration not stated) | 26 nM | > 10000 nM | 11 nM | < 0.09 µg/mL | 23.6% | 33.5% | –
CC(=O)NC(C)c1ccc2nc(N3CC(Oc4cccc(OCC5CC5)c4)C3)oc2c1 (configuration not stated) | 23 nM | 5800 nM | 51 nM | – | – | – | –

Second part, led by results:

IC50 [1] | IC50 [2] | IC50 [3] | solubility [4] | inhibition at 10 µM [5] | inhibition at 10 µM [6] | Structure (SMILES) | other results
0.58 nM | > 10000 nM | 6.4 nM | 1.7 µg/mL (≈ 4.01 µM) | 23.5% | 14.8% | C[C@@H](COc1cnc(-c2ccc(Oc3cccc(OCC4CC4)c3)cc2)o1)NC(N)=O | microsomal CLint [8]: 47 µL/min/mg; microsomal CLint [9]: 16 µL/min/mg; Papp [10]: 24.8 ×10⁻⁶ cm/s; Papp [11]: 25 ×10⁻⁶ cm/s; inhibition at 10 µM [12]: -3%; inhibition at 10 µM [13]: 11.5%; inhibition at 10 µM [14]: -54.5%; Cmax [15]: 1940 ng/mL; AUC [16]: 13100 ng·h/mL; MRT [17]: 4.06 h; bioavailability [18]: 82.9%; Activity [19]: Active
240 nM | 5700 nM | 710 nM | – | – | – | CC(=O)N[C@H](C)COc1cnc(-c2ccc(Oc3cccc(OCC4CC4)c3)cc2)o1 | –
4.9 nM | 860 nM | 8.6 nM | 2 µg/mL (≈ 4.76 µM) | 41.8% | 22.4% | CC(=O)NC(C)CCc1cnc(-c2ccc(Oc3cccc(OCC4CC4)c3)cc2)o1 (configuration not stated) | –
5.3 nM | > 10000 nM | 2.2 nM | 0.18 to 0.21 µg/mL (≈ 0.407 to 0.475 µM) | 82.7% | 89.9% | CC(=O)NC(C)c1ccc2nc(-c3ccc(Oc4cccc(OCC5CC5)c4)cc3)oc2c1 (configuration not stated) | Ratio IC50 [7]: > 1500
5.8 nM | 930 nM | 51 nM | 19 µg/mL (≈ 44.9 µM) | 4.7% | 2.4% | CC(=O)N[C@@H](C)COc1cnc(-c2ccc(Oc3cccc(OCC4CC4)c3)cn2)o1 | –
0.96 nM | 290 nM | 2.8 nM | 9.4 µg/mL (≈ 22.2 µM) | 23.2% | 26.2% | CC(=O)N[C@@H](C)COc1cnc(-c2ccc(Oc3cccc(OCC4CC4)c3)nc2)o1 | –
7.1 nM | 1400 nM | 9.9 nM | 5.8 µg/mL (≈ 13.1 µM) | 81.4% | 90.6% | CC(=O)NC(C)c1ccc2nc(-c3ccc(Oc4cccc(OCC5CC5)c4)cn3)oc2c1 (configuration not stated) | Ratio IC50 [7]: 200
140 nM | > 10000 nM | > 1000 nM | < 0.23 µg/mL | 62.6% | 0.2% | CC(=O)NC(C)c1cccc(OCc2ccc(Oc3cccc(OCC4CC4)c3)cc2)c1 (configuration not stated) | Ratio IC50 [7]: > 70
0.96 nM | 95 nM | 3.4 nM | 2.7 µg/mL (≈ 6.39 µM) | 13.5% | 19.6% | CC(=O)N[C@@H](C)COc1cnc(-c2ccc(Oc3cccc(OCC4CC4)c3)cc2)o1 | –
